Experimental data taken from ChEMBL document CHEMBL1781874, “Cytotoxic triterpenoids from the stems of Microtropis japonica” (J Nat Prod, 2009).
In brackets after ≈: the same amount, converted by molar mass. Activity calls are given as the source filed them. No cut-off for these calls is given here.

Key:
[1] = system: HepG2; experiment: Cytotoxicity against human HepG2 cells after 24 hrs by MTT assay; assay type: functional, cell-based; settings: HepG2, 24 h
Outline: (§1)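 MTT viability read-out on human cancer cell lines (Ca9-22 gingival, HL60 leukemia, HepG2 hepatoma), run to a previously published protocol.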

[2] = system: HL-60; experiment: Cytotoxicity against human HL60 cells after 24 hrs by MTT assay; assay type: functional, cell-based; settings: HL-60, 24 h; outline: as §1
[3] = biological target: Histone deacetylase 4 (Homo sapiens) (UniProt P56524); experiment: Inhibition of HDAC4 in human HL60 cells at 5 to 20 ug/ml after 24 hrs by Western blotting analysis; assay type: cell-based; settings: HL-60
Outline: (§2)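 Cells lysed for 30 min in RIPA buffer (PBS, 1% NP-40, 0.5% deoxycholate, 0.1% SDS, 1 mM orthovanadate, 100 μg/mL PMSF, 30 μg/mL aprotinin), then spun at 20000g for 30 min. Supernatant protein quantified by Bio-Rad assay. Equal protein run on 7.5, 10 or 12% SDS-PAGE, transferred to PVDF, blocked 1 h in 5% nonfat milk in TBST.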

[4] = biological target: Histone deacetylase 1 (Homo sapiens) (UniProt Q13547); experiment: Inhibition of HDAC1 in human HL60 cells at 5 to 20 ug/ml after 24 hrs by Western blotting analysis; assay type: cell-based; settings: HL-60; outline: as §2
[5] = system: HL-60; experiment: Induction of apoptosis in human HL60 cells assessed as increase in Bax expression by Western blotting analysis; assay type: functional, cell-based; outline: as §2
[6] = biological target: Histone deacetylase 5 (Homo sapiens) (UniProt Q9UQL6); experiment: Inhibition of HDAC5 in human HL60 cells at 5 to 20 ug/ml after 24 hrs by Western blotting analysis; assay type: cell-based; settings: HL-60; outline: as §2
[7] = biological target: Histone deacetylase 3 (Homo sapiens) (UniProt O15379); experiment: Inhibition of HDAC3 in human HL60 cells at 5 to 20 ug/ml after 24 hrs by Western blotting analysis; assay type: cell-based; settings: HL-60; outline: as §2
[8] = system: HL-60; experiment: Induction of apoptosis in human HL60 cells assessed as PARP cleavage by Western blotting analysis; assay type: functional, cell-based; outline: as §2
[9] = biological target: Histone deacetylase (Homo sapiens) (UniProt Q13547+O15379+Q9UBN7+Q92769+Q9UQL6+Q8WUI4+Q9BY41+Q96DB2+P56524+Q9UKV0+Q969S8); settings: HL-60, at 20 µg/mL
[10] = system: Ca9-22; experiment: Cytotoxicity against human Ca9-22 cells after 24 hrs by MTT assay; assay type: functional, cell-based; settings: Ca9-22, 24 h; outline: as §1
[11] = system: HL-60; experiment: Effect on Bcl2 expression in human HL60 cells by Western blotting analysis; assay type: functional, cell-based; outline: as §2
[12] = biological target: T1, Protein deacetylase HDAC6 (Homo sapiens) (UniProt Q9UBN7); experiment: Inhibition of HDAC6 in human HL60 cells at 5 to 20 ug/ml after 24 hrs by Western blotting analysis; assay type: cell-based; settings: HL-60; outline: as §2
T1 sequence (whole entry): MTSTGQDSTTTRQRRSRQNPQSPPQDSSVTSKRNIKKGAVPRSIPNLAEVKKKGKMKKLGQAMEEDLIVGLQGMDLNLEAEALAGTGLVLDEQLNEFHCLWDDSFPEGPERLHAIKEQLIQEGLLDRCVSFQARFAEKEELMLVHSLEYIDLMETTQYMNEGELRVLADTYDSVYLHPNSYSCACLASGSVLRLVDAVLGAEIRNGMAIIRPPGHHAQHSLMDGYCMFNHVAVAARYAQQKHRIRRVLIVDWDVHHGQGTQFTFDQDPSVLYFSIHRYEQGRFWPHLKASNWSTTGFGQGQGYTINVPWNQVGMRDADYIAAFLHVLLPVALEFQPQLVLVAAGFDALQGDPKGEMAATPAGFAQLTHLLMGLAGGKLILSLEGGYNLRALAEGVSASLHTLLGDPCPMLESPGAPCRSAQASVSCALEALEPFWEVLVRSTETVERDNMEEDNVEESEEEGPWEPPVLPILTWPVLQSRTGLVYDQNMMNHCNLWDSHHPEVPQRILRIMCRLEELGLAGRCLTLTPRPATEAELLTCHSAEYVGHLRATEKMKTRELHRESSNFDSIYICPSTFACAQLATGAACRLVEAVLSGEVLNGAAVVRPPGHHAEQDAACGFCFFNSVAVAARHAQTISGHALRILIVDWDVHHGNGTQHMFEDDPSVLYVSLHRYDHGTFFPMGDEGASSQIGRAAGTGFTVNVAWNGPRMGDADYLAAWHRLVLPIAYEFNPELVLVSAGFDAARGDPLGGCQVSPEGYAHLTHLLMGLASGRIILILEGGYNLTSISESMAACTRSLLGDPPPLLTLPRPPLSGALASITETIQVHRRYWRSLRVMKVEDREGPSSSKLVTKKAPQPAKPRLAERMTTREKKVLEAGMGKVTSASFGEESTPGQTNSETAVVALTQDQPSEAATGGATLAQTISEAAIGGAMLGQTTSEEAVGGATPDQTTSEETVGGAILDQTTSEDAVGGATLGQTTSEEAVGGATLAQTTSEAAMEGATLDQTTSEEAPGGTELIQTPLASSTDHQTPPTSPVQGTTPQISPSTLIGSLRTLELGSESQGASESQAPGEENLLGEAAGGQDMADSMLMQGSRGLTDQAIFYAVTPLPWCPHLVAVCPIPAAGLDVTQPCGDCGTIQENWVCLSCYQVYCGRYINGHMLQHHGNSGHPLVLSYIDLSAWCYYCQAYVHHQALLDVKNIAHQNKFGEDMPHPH

Chain of Histone deacetylase 5 (Homo sapiens) (Q9UQL6 whole entry): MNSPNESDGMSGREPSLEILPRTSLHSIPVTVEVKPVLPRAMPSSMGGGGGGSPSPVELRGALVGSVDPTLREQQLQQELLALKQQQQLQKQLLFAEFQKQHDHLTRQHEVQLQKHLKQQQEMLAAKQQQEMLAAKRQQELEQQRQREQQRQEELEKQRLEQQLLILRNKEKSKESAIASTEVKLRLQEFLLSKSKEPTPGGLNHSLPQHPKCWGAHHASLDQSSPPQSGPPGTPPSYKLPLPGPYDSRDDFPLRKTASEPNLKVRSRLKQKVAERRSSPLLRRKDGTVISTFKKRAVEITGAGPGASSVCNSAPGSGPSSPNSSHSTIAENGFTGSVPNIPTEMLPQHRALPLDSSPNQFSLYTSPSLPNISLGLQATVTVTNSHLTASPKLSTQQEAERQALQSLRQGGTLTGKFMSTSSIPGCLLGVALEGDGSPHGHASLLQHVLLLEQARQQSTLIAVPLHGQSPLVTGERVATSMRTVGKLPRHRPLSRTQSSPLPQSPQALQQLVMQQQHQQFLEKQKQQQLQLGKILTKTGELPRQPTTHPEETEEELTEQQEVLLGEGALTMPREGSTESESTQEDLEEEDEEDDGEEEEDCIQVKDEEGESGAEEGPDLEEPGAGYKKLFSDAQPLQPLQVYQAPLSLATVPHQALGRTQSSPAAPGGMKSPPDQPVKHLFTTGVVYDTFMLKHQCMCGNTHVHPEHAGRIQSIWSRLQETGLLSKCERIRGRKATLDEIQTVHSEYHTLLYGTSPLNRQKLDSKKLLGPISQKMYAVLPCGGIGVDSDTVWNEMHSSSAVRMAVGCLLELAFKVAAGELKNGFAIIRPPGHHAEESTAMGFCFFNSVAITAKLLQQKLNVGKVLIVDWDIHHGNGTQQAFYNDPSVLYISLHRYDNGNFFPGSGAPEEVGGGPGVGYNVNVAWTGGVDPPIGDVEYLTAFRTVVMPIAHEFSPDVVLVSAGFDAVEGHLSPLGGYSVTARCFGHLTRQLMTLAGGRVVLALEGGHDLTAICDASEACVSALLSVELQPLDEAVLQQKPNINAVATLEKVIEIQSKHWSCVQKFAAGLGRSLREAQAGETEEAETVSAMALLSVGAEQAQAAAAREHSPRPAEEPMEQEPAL
Chain of Histone deacetylase 4 (Homo sapiens) (P56524 whole entry): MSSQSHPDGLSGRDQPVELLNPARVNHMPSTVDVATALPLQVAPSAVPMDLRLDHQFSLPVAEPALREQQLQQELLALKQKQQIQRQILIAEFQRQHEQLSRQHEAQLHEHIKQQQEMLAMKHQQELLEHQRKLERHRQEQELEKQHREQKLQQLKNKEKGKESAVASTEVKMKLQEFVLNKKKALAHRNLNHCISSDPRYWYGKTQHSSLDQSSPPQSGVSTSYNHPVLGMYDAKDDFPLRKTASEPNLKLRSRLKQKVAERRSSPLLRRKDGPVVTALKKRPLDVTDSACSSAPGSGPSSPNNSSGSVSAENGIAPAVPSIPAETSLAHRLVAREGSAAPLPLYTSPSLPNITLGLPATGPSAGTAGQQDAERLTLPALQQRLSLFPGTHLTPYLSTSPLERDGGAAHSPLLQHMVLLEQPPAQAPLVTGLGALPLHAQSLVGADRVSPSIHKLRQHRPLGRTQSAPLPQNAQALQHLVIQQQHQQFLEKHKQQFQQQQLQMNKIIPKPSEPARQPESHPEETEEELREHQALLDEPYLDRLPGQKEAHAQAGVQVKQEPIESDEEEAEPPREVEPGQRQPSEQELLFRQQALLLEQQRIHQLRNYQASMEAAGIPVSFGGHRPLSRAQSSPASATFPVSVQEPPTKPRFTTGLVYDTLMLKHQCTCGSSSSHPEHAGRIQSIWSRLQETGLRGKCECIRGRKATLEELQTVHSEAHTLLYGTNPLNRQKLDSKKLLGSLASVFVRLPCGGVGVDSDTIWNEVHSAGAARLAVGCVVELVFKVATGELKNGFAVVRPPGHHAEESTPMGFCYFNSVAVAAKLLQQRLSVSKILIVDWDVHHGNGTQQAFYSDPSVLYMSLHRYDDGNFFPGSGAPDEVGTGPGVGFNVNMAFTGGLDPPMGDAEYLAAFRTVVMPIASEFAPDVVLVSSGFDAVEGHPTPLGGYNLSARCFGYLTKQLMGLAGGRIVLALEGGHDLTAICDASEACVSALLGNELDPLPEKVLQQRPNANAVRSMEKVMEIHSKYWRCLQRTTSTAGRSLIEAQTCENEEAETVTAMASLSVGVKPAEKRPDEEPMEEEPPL
Chain of Histone deacetylase 3 (Homo sapiens) (O15379 whole entry): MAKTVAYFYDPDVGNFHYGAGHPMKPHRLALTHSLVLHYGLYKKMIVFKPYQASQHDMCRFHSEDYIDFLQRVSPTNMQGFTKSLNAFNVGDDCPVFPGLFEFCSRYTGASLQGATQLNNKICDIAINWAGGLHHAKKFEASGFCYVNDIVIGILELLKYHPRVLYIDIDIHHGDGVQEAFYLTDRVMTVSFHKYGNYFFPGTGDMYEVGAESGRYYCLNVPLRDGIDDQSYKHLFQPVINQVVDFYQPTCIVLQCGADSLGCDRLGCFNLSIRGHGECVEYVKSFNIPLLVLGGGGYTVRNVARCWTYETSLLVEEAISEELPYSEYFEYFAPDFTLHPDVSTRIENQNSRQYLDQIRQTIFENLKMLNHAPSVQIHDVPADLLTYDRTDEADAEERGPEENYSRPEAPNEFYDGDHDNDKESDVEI
Chain of Histone deacetylase 1 (Homo sapiens) (Q13547 whole entry): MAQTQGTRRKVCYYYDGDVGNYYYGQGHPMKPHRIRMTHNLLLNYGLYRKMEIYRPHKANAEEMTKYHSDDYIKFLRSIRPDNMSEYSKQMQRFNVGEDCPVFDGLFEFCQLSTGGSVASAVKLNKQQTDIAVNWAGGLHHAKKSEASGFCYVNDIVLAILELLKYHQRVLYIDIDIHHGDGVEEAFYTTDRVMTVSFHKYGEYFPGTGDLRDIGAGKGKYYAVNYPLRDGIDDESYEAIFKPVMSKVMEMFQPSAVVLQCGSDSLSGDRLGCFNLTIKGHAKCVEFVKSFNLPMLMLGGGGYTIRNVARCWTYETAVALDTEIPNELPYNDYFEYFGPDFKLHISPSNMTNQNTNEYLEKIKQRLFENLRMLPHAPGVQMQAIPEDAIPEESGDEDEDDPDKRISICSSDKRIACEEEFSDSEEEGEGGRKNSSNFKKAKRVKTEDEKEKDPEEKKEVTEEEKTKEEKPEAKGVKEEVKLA

Row | inhibition [3] | inhibition [4] | inhibition [6] | inhibition [7] | inhibition [9] | inhibition [12] | Compound | IC50 [1] [µg/mL] | IC50 [2] [µg/mL] | Activity [5] | Activity [8] | IC50 [10] [µg/mL] | Activity [11]
1 | – | – | – | – | – | – | CO[C@@H]1C(O)=C2[C@@H]3[C@@H](C)[C@H](C)CC[C@]3(C)CC[C@@]2(C)[C@]2(C)CC[C@@H]3[C@](C)(CCC(=O)[C@@]3(C)CO)[C@@H]12 | 7.7 (≈ 15.8 µM) | 5.1 (≈ 10.5 µM) | – | – | – | –
2 | Active | Active | Active | Active | Active | Active | C[C@H]1[C@H](C)CC[C@]2(C(=O)O)CC[C@]3(C)C(=CC[C@@H]4[C@@]5(C)CC[C@H](O)C(C)(C)[C@@H]5CC[C@]43C)[C@H]12 [URSOLIC ACID] | – | 8.7 (≈ 19 µM) | Active | Active | 5.9 (≈ 12.9 µM) | inactive
